VIM-2 inhibitor: VIM-2 metallo-beta-lactamase inhibitors, primary screen, biochemical, epi-absorbance readout, Pseudomonas aeruginosa enzyme. purified VIM-2, nitrocefin hydrolysis, epi-absorbance fluorescence. inhibition, % at 5.6 µM. 290,000 tested, 0.89% active;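 active means inhibition above the mean of all tested compounds plus 3 SD, cutoff set per screening run, cut at about 7.5% in these data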;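 further: red hydrolysis product quenches plate fluorescence so inhibitors raise well fluorescence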
HCV NS3 hel inh: inhibitors of HCV NS3 helicase, primary screen, biochemical, Cy5 molecular beacon fluorescence | Hepatitis C virus NS3 helicase | NS3 helicase DNA unwinding | inhibition, % at 10.9 µM | 290,000 tested, 0.56% active;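 active means inhibition above the mean of all tested compounds plus 3 SD, set per campaign, cut at about 35% in these data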
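Material: hepatitis C virus NS3 helicase domain fragment enzyme; measured by: Cy5 fluorescence, 0 and 60 min reads; control set: DMSO and thioflavine S; incubation: 60 min unwinding reaction at 25 °C after ATP addition; read-out basis: % inhibition from 60/0 min fluorescence ratio, DMSO 0%, thioflavine S 100%; repeats: singlicate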
FID counter: compounds displacing fluorescent DNA intercalator, primary screen, artefact control for HCV NS3 helicase inhibitor project, biochemical, FID fluorescence; inhibition, % at 7.9 µM; 290,000 tested, 0.17% active; DNA fluorescent intercalator displacement; AID 1845, 2009; in the data active means inhibition above about 37%;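 further: higher means more ethidium bromide displaced from hairpin DNA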
IMP-1 inh-1: IMP-1 metallo-beta-lactamase inhibitors, primary screen, biochemical, epi-absorbance readout, Pseudomonas aeruginosa enzyme; purified IMP-1, nitrocefin hydrolysis, epi-absorbance fluorescence; inhibition, % at 5.6 µM; 290,000 tested, 0.45% active; AID 1556, 2009;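 active means inhibition above the mean plus 3 SD of all compounds in the same screening run, cut at about 4.5% in these data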
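Material – recombinant IMP-1 enzyme, purified · Amount – IMP-1 0.2 nM before substrate addition · Medium – HEPES buffer pH 7.1 with ZnSO4 and Brij 35 · Timing – 25 °C, 15 min preincubation, 25 min reaction · Measured by – plate fluorescence quenching by hydrolysis product, ex 480/em 530 nm · Read-out – percent enzyme inhibition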
IMP-1 inh-2: IMP-1 metallo-beta-lactamase inhibitors, confirmation, selectivity assay for selective VIM-2 inhibitor project, biochemical, epi-absorbance readout, triplicate | inhibition, % at 5.6 µM | purified IMP-1, nitrocefin hydrolysis, epi-absorbance fluorescence | AID 1856, 2009 | shares compounds with VIM-2 inhibitor | 1,300 tested, under 10 active; call rule not given here
VIM-2 FRET inh: VIM-2 inhibitors in FRET format, confirmation, artefact control for selective VIM-2 inhibitor project, biochemical, epi-absorbance artifact exclusion. shares compounds with VIM-2 inhibitor. purified VIM-2, CCF2 FRET substrate hydrolysis. inhibition, % at 5.6 µM. 1,300 tested, 23% active. AID 1857, 2009;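 active means inhibition above the mean of all tested compounds plus 3 SD, cut at about 19% in these data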
TEM-1 counter: TEM-1 serine beta-lactamase inhibitors, counter-screen for VIM-2 inhibitor project, biochemical, epi-absorbance, HTS. shares compounds with VIM-2 inhibitor. Purified TEM-1, nitrocefin hydrolysis, epi-absorbance fluorescence. inhibition, % at 5.6 µM. 1,300 tested, 3% active;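 active means inhibition above that campaign's mean inhibition plus 3 SD, cut at about 0.46% in these data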
Target sequence (P62593 whole entry, looked up): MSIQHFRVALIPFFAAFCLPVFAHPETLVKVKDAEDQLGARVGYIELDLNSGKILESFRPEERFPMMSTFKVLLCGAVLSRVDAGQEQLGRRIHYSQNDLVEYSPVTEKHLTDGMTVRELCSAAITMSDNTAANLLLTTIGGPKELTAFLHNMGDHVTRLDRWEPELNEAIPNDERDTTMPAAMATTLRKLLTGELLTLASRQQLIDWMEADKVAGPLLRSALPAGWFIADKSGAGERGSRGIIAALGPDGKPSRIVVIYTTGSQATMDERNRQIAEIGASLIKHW
VIM-2 confirm 2: VIM-2 metallo-beta-lactamase inhibitors, confirmation, biochemical, epi-absorbance, hits shared with IMP-1 screen; shares compounds with VIM-2 inhibitor; purified VIM-2, nitrocefin hydrolysis; inhibition, % at 5.6 µM; 1,300 tested, 96% active; AID 2187, 2009;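 active means inhibition of the VIM-2 beta-lactamase enzyme above about 11% from the earlier first-round screen, limit read from the data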
Each line names hits and unclear results; the compound was inactive in the other large screens (follow-up assays come after a bar, where shown). In the library only some 1.9% were active in any assay of this set; here they are far more common.

CN1CCN(c2ccc(NC(=O)c3sc4ccccc4c3Cl)cc2)CC1	VIM-2 inhibitor 22 | IMP-1 inh-2 inactive | VIM-2 FRET inh inactive | TEM-1 counter inactive | VIM-2 confirm 2 51
N#Cc1cc2c(=O)n3ccccc3nc2n(CCCn2ccnc2)c1=N	VIM-2 inhibitor 45 | IMP-1 inh-2 inactive | VIM-2 FRET inh inactive | TEM-1 counter inactive | VIM-2 confirm 2 78
Cc1cc(Cl)n2c(nc3ccccc32)c1C#N	VIM-2 inhibitor 20 | IMP-1 inh-2 inactive | VIM-2 FRET inh inactive | TEM-1 counter inactive | VIM-2 confirm 2 34
O=C1Nc2cc(C(=O)NCCCN3CCOCC3)ccc2S/C1=C/c1ccccc1F	VIM-2 inhibitor 30 | IMP-1 inh-2 inactive | VIM-2 FRET inh 49 | TEM-1 counter inactive | VIM-2 confirm 2 34
COc1ccc(-c2nc(C#N)c(NCCCN(C)C)o2)cc1OC	VIM-2 inhibitor 12 | IMP-1 inh-2 inactive | VIM-2 FRET inh inactive | TEM-1 counter inactive | VIM-2 confirm 2 27
CCN(CC)CCn1nc2c3c(cccc3c1=O)-c1ccccc1-2	VIM-2 inhibitor 17, FID counter 40 | IMP-1 inh-2 inactive | VIM-2 FRET inh inactive | TEM-1 counter inactive | VIM-2 confirm 2 29
Cn1c(SCC(=O)O)nc2sc3c(c2c1=O)CCC3	VIM-2 inhibitor 14 | IMP-1 inh-2 inactive | VIM-2 FRET inh 30 | TEM-1 counter inactive | VIM-2 confirm 2 22
COc1ccc2nc(NC(=O)C3CC(=O)N(c4ccccc4)C3)sc2c1 (configuration not stated)	none
O=C1Nc2cc(C(=O)NCCCN3CCCC3)ccc2S/C1=C\c1ccccc1	VIM-2 inhibitor 14 | IMP-1 inh-2 inactive | VIM-2 FRET inh 32 | TEM-1 counter inactive | VIM-2 confirm 2 23
COc1ccccc1-c1nc(C#N)c(NCCCn2ccnc2)o1	VIM-2 inhibitor 18 | IMP-1 inh-2 inactive | VIM-2 FRET inh inactive | TEM-1 counter inactive | VIM-2 confirm 2 35
O=C1Nc2cc(C(=O)NCCCN3CCOCC3)ccc2S/C1=C/c1cccc(Cl)c1	VIM-2 inhibitor 29 | IMP-1 inh-2 inactive | VIM-2 FRET inh 49 | TEM-1 counter inactive | VIM-2 confirm 2 33
CC(=O)N(c1ccccc1)c1nnc(-c2cnc(C)cn2)s1	none
COc1ccc(NC(=O)COc2cccc3c2CCN(Cc2cccnc2)C3=O)cc1	none
CC(C)(C)c1ccc(-c2n[nH]c(=S)n2CC2CCCO2)cc1 (configuration not stated)	none
ClC(Cl)(Cl)c1nc2ccccc2n2nncc12	VIM-2 inhibitor 24 | IMP-1 inh-2 inactive | VIM-2 FRET inh inactive | TEM-1 counter inactive | VIM-2 confirm 2 38
COC(=O)c1c(C(=O)OC)c2oc3ccccc3n2c1Cl	VIM-2 inhibitor 14 | IMP-1 inh-2 inactive | VIM-2 FRET inh inactive | TEM-1 counter inactive | VIM-2 confirm 2 18
CN(C)c1ccc(CNC(=O)CCS(=O)(=O)c2ccc3c(c2)n(C)c(=O)c(=O)n3C)cc1	none
O=C1Nc2cc(C(=O)NCC3CCCO3)ccc2S/C1=C/c1ccccc1F (configuration not stated)	none
CC(C)(C)c1ccc(-c2n[nH]c(=S)n2CCCN2CCOCC2)cc1	VIM-2 inhibitor 13 | IMP-1 inh-2 inactive | VIM-2 FRET inh 33 | TEM-1 counter inactive | VIM-2 confirm 2 22
CCCn1c(=N)c(S(=O)(=O)c2ccc(F)cc2)cc2c(=O)n3cccc(C)c3nc21	VIM-2 inhibitor 13 | IMP-1 inh-2 inactive | VIM-2 FRET inh inactive | TEM-1 counter 2.9 | VIM-2 confirm 2 27
C/C(Cl)=C\Cn1c(NCCCn2ccnc2)nc2c1c(=O)n(C)c(=O)n2C	VIM-2 inhibitor 31 | IMP-1 inh-2 inactive | VIM-2 FRET inh inactive | TEM-1 counter inactive | VIM-2 confirm 2 49
CCOc1ccc(OCCC(=O)OCC(=O)NC2CCCCC2)cc1	none
COc1ccc(-n2nc3c(c2NC(=O)COc2ccccc2F)CS(=O)(=O)C3)cc1	none
CCc1c(C)c(C#N)c2nc3ccccc3n2c1NC	VIM-2 inhibitor 14 | IMP-1 inh-2 inactive | VIM-2 FRET inh inactive | TEM-1 counter inactive | VIM-2 confirm 2 21
O=C(COc1ccc2c(c1)oc(=O)c1ccccc12)NCCN1CCOCC1	VIM-2 inhibitor 19 | IMP-1 inh-2 inactive | VIM-2 FRET inh inactive | TEM-1 counter inactive | VIM-2 confirm 2 27
O=C(COc1ccc2c3c(c(=O)oc2c1)CCC3)NCCN1CCOCC1	VIM-2 inhibitor 19 | IMP-1 inh-2 inactive | VIM-2 FRET inh inactive | TEM-1 counter inactive | VIM-2 confirm 2 25
COc1ccccc1N1C(=O)CC(Nc2ccc(N3CCOCC3)cc2)C1=O (configuration not stated)	none
CCCn1c(=N)c(C#N)cc2c(=O)n3ccccc3nc21	none
CC(C)c1ccc(/C=N/NC(=O)c2c(Cl)cnn2C)cc1	none
CCOC(=O)c1nccnc1C(=O)Nc1ccc(C(F)(F)F)cc1	none
Cc1ccc(O)c(CP(=O)(c2ccccc2)c2ccccc2)c1	none
CCc1c(C)c(C#N)c2nc3ccccc3n2c1NCCN(C)C	none
C/C(=N\NC(=O)C1(C)NC(C)(C)Cc2ccccc21)c1ccccc1 (configuration not stated)	none
O=C(COc1cc2oc(=O)c3c(c2cc1Cl)CCC3)NCCCN1CCCC1=O	VIM-2 inhibitor 18 | IMP-1 inh-2 inactive | VIM-2 FRET inh inactive | TEM-1 counter inactive | VIM-2 confirm 2 32
COc1ccccc1OCCOc1ccc(/C=C2\C(=N)N3N=C(S(C)(=O)=O)SC3=NC2=O)cc1	none
O=C(O)CN1CCN(Cc2ccccc2)C1=O	none
CC1CCCC(NC(=O)c2ccc3c(c2)NC(=O)CS3)C1C (configuration not stated)	none
COc1ccc(NC(=O)CSc2nnnn2C2CCCCC2)cc1	none
COC(=O)c1c(C(=O)OC)c2cc(C(=O)c3ccccc3)ccn2c1Cl	none

Compound activity deposited in PubChem BioAssay by The Scripps Research Institute Molecular Screening Center.
